{"source": "ChEMBL document CHEMBL1212850", "about": "“Synthesis and biological evaluation of arylidene analogues of Meldrum's acid as a new class of antimalarial and antioxidant agents” (Bioorg Med Chem, 2010)", "key": {"Plasmodium falciparum": {"system": "Plasmodium falciparum", "assay": "Antimalarial activity against Plasmodium falciparum infected in human O+ erythrocytes after 48 hrs by HRP2-ELISA method", "format": "functional, organism-based"}, "[1]": {"assay": "Antioxidant activity assessed as ABTS free radical scavenging activity at 100 uM after 12 hrs", "format": "functional", "in_short": "(§1)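 ABTS radical cation made by mixing 7 mM ABTS stock with 2.45 mM potassium persulfate, left 12 h in dark. Ethanolic compound solution added to ABTS solution, absorbance at 734 nm read after mixing up to 6 min. Reported as % ABTS radical scavenged; triplicate.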"}, "[2]": {"system": "Radical scavenging activity", "assay": "Antioxidant activity assessed as DPPH free radical scavenging activity at 100 uM after 1 hr", "format": "functional", "in_short": "(§2)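 Test compound at various concentrations added to 60 µM methanolic DPPH. Held 1 h at room temperature, then absorbance read at 517 nm; trolox used as reference standard. Values from three experiments.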"}, "[3]": {"assay": "Antioxidant activity assessed as ABTS free radical scavenging activity after 12 hrs", "format": "functional", "in_short": "as §1"}, "[4]": {"system": "Radical scavenging activity", "assay": "Antioxidant activity assessed as DPPH free radical scavenging activity after 1 hr", "format": "functional", "in_short": "as §2"}}, "data": [{"smiles": "CC1(C)OC(=O)C(=Cc2cccc3ccccc23)C(=O)O1", "values": [{"measurement": "IC50", "setting": "Plasmodium falciparum", "value": 16.1, "unit": "µM"}, {"measurement": "inhibition", "setting": "[1]", "value": 7.55, "unit": "%"}, {"measurement": "inhibition", "setting": "[2]", "value": 8.88, "unit": "%"}]}, {"smiles": "COc1cc(OC)c(OC)cc1C=C1C(=O)OC(C)(C)OC1=O", "values": [{"measurement": "IC50", "setting": "Plasmodium falciparum", "value": 33.9, "unit": "µM"}, {"measurement": "inhibition", "setting": "[1]", "value": 9.86, "unit": "%"}, {"measurement": "inhibition", "setting": "[2]", "value": 6.23, "unit": "%"}]}, {"smiles": "COc1cc(C=C2C(=O)OC(C)(C)OC2=O)ccc1OCc1ccccc1", "values": [{"measurement": "IC50", "setting": "Plasmodium falciparum", "value": 37.2, "unit": "µM"}, {"measurement": "inhibition", "setting": "[1]", "value": 3.62, "unit": "%"}, {"measurement": "inhibition", "setting": "[2]", "value": 10.7, "unit": "%"}]}, {"smiles": "CC1(C)OC(=O)C2(OC2c2ccccc2[N+](=O)[O-])C(=O)O1", "note": "(stereo not drawn)", "values": [{"measurement": "IC50", "setting": "Plasmodium falciparum", "value": "> 100", "unit": "µM"}]}, {"smiles": "Cc1c(C)c2c(c(C)c1O)CCC(C)(C(=O)O)O2", "note": "(stereo not drawn) [TROLOX]", "values": [{"measurement": "IC50", "setting": "[3]", "value": 16.2, "unit": "µM"}, {"measurement": "inhibition", "setting": "[1]", "value": 99.1, "unit": "%"}, {"measurement": "inhibition", "setting": "[2]", "value": 99.5, "unit": "%"}, {"measurement": "IC50", "setting": "[4]", "value": 15.7, "unit": "µM"}]}, {"smiles": "CC1(C)OC(=O)C(=Cc2c[nH]c3ccccc23)C(=O)O1", "values": [{"measurement": "IC50", "setting": "Plasmodium falciparum", "value": 41.7, "unit": "µM"}, {"measurement": "inhibition", "setting": "[1]", "value": 3.12, "unit": "%"}, {"measurement": "inhibition", "setting": "[2]", "value": 1.79, "unit": "%"}]}, {"smiles": "COc1cc(C=C2C(=O)OC(C)(C)OC2=O)ccc1O", "values": [{"measurement": "IC50", "setting": "[3]", "value": 30.5, "unit": "µM"}, {"measurement": "IC50", "setting": "Plasmodium falciparum", "value": 9.68, "unit": "µM"}, {"measurement": "inhibition", "setting": "[1]", "value": 92.6, "unit": "%"}, {"measurement": "inhibition", "setting": "[2]", "value": 76, "unit": "%"}, {"measurement": "IC50", "setting": "[4]", "value": 24, "unit": "µM"}]}, {"smiles": "COc1ccc2ccccc2c1C=C1C(=O)OC(C)(C)OC1=O", "values": [{"measurement": "IC50", "setting": "Plasmodium falciparum", "value": 31.8, "unit": "µM"}, {"measurement": "inhibition", "setting": "[1]", "value": 4.73, "unit": "%"}, {"measurement": "inhibition", "setting": "[2]", "value": 9.48, "unit": "%"}]}, {"smiles": "CCOc1cc(C=C2C(=O)OC(C)(C)OC2=O)ccc1O", "values": [{"measurement": "IC50", "setting": "[3]", "value": 30.7, "unit": "µM"}, {"measurement": "IC50", "setting": "Plasmodium falciparum", "value": 15.5, "unit": "µM"}, {"measurement": "inhibition", "setting": "[1]", "value": 95.6, "unit": "%"}, {"measurement": "inhibition", "setting": "[2]", "value": 66.2, "unit": "%"}, {"measurement": "IC50", "setting": "[4]", "value": 39.1, "unit": "µM"}]}, {"smiles": "CC1(C)OC(=O)C(=C/C=C/c2ccccc2)C(=O)O1", "values": [{"measurement": "IC50", "setting": "Plasmodium falciparum", "value": 24.3, "unit": "µM"}, {"measurement": "inhibition", "setting": "[1]", "value": 20.2, "unit": "%"}, {"measurement": "inhibition", "setting": "[2]", "value": 53.1, "unit": "%"}]}, {"smiles": "COc1ccc(C=C2C(=O)OC(C)(C)OC2=O)cc1", "values": [{"measurement": "IC50", "setting": "Plasmodium falciparum", "value": 36.4, "unit": "µM"}, {"measurement": "inhibition", "setting": "[1]", "value": 9.26, "unit": "%"}, {"measurement": "inhibition", "setting": "[2]", "value": 5.81, "unit": "%"}]}, {"smiles": "COc1ccc(C=C2C(=O)OC(C)(C)OC2=O)cc1OCc1ccccc1", "values": [{"measurement": "IC50", "setting": "Plasmodium falciparum", "value": 36.1, "unit": "µM"}]}, {"smiles": "CC1(C)OC(=O)C(=Cc2ccccc2)C(=O)O1", "values": [{"measurement": "IC50", "setting": "Plasmodium falciparum", "value": 37.8, "unit": "µM"}]}, {"smiles": "COc1cc(C=C2C(=O)OC(C)(C)OC2=O)cc(OC)c1OC", "values": [{"measurement": "IC50", "setting": "Plasmodium falciparum", "value": 20.2, "unit": "µM"}, {"measurement": "inhibition", "setting": "[1]", "value": 5.33, "unit": "%"}, {"measurement": "inhibition", "setting": "[2]", "value": 3.24, "unit": "%"}]}, {"smiles": "CN(C)c1ccc(C=C2C(=O)OC(C)(C)OC2=O)cc1", "values": [{"measurement": "IC50", "setting": "Plasmodium falciparum", "value": 35.2, "unit": "µM"}, {"measurement": "inhibition", "setting": "[1]", "value": 13.9, "unit": "%"}, {"measurement": "inhibition", "setting": "[2]", "value": 10.3, "unit": "%"}]}, {"smiles": "O=C1CCCC(=O)C1=Cc1ccccc1", "values": [{"measurement": "IC50", "setting": "Plasmodium falciparum", "value": "> 100", "unit": "µM"}]}, {"smiles": "CC1(C)OC(=O)C(=Cc2ccc(O)cc2)C(=O)O1", "values": [{"measurement": "IC50", "setting": "Plasmodium falciparum", "value": 34.6, "unit": "µM"}, {"measurement": "inhibition", "setting": "[1]", "value": 14.4, "unit": "%"}, {"measurement": "inhibition", "setting": "[2]", "value": 5.12, "unit": "%"}]}, {"smiles": "C[C@@H]1CC[C@H]2[C@@H](C)C(=O)O[C@@H]3O[C@@]4(C)CC[C@@H]1[C@]32OO4", "note": "[ARTEMISININ]", "values": [{"measurement": "IC50", "setting": "Plasmodium falciparum", "value": 0.0028, "unit": "µM"}]}, {"smiles": "CC1(C)OC(=O)C2(OC2c2ccccc2)C(=O)O1", "note": "(stereo not drawn)", "values": [{"measurement": "IC50", "setting": "Plasmodium falciparum", "value": "> 100", "unit": "µM"}]}, {"smiles": "COc1ccc(C=C2C(=O)OC(C)(C)OC2=O)cc1OC", "values": [{"measurement": "IC50", "setting": "Plasmodium falciparum", "value": 26.1, "unit": "µM"}, {"measurement": "inhibition", "setting": "[1]", "value": 6.84, "unit": "%"}, {"measurement": "inhibition", "setting": "[2]", "value": 4.74, "unit": "%"}]}, {"smiles": "COc1ccc(OC)c(C=C2C(=O)OC(C)(C)OC2=O)c1", "values": [{"measurement": "IC50", "setting": "Plasmodium falciparum", "value": 33.2, "unit": "µM"}, {"measurement": "inhibition", "setting": "[1]", "value": 13.8, "unit": "%"}, {"measurement": "inhibition", "setting": "[2]", "value": 12.2, "unit": "%"}]}, {"smiles": "CC1(C)OC(=O)C(=Cc2ccc3ccccc3c2)C(=O)O1", "values": [{"measurement": "IC50", "setting": "Plasmodium falciparum", "value": 14.3, "unit": "µM"}, {"measurement": "inhibition", "setting": "[1]", "value": 17, "unit": "%"}, {"measurement": "inhibition", "setting": "[2]", "value": 20.6, "unit": "%"}]}, {"smiles": "O=C1O[C@H]([C@@H](O)CO)C(O)=C1O", "note": "[ASCORBIC ACID]", "values": [{"measurement": "IC50", "setting": "[3]", "value": 25.5, "unit": "µM"}, {"measurement": "inhibition", "setting": "[1]", "value": 98, "unit": "%"}, {"measurement": "inhibition", "setting": "[2]", "value": 99.4, "unit": "%"}, {"measurement": "IC50", "setting": "[4]", "value": 22.4, "unit": "µM"}]}, {"smiles": "CC1(C)OC(=O)C(=Cc2ccccc2[N+](=O)[O-])C(=O)O1", "values": [{"measurement": "IC50", "setting": "Plasmodium falciparum", "value": 39.6, "unit": "µM"}, {"measurement": "inhibition", "setting": "[1]", "value": 1.3, "unit": "%"}, {"measurement": "inhibition", "setting": "[2]", "value": 6.41, "unit": "%"}]}, {"smiles": "CC1(C)OC(=O)C(=Cc2cccs2)C(=O)O1", "values": [{"measurement": "IC50", "setting": "Plasmodium falciparum", "value": "> 100", "unit": "µM"}, {"measurement": "inhibition", "setting": "[1]", "value": 3.77, "unit": "%"}, {"measurement": "inhibition", "setting": "[2]", "value": 6.32, "unit": "%"}]}, {"smiles": "CC1(C)OC(=O)C(=Cc2ccc3c(c2)OCO3)C(=O)O1", "values": [{"measurement": "IC50", "setting": "Plasmodium falciparum", "value": 28.1, "unit": "µM"}, {"measurement": "inhibition", "setting": "[1]", "value": 8.25, "unit": "%"}, {"measurement": "inhibition", "setting": "[2]", "value": 8.2, "unit": "%"}]}, {"smiles": "COc1ccc(C=C2C(=O)OC(C)(C)OC2=O)cc1O", "values": [{"measurement": "IC50", "setting": "[3]", "value": 72.2, "unit": "µM"}, {"measurement": "IC50", "setting": "Plasmodium falciparum", "value": 12.4, "unit": "µM"}, {"measurement": "inhibition", "setting": "[1]", "value": 52.8, "unit": "%"}, {"measurement": "inhibition", "setting": "[2]", "value": 40.2, "unit": "%"}, {"measurement": "IC50", "setting": "[4]", "value": 80, "unit": "µM"}]}, {"smiles": "COc1ccc(C=C2C(=O)OC(C)(C)OC2=O)c(OC)c1OC", "values": [{"measurement": "IC50", "setting": "Plasmodium falciparum", "value": 34.7, "unit": "µM"}, {"measurement": "inhibition", "setting": "[1]", "value": 13, "unit": "%"}, {"measurement": "inhibition", "setting": "[2]", "value": 5.72, "unit": "%"}]}, {"smiles": "CC1(C)OC(=O)C(=Cc2c3ccccc3cc3ccccc23)C(=O)O1", "values": [{"measurement": "IC50", "setting": "Plasmodium falciparum", "value": "> 100", "unit": "µM"}, {"measurement": "inhibition", "setting": "[1]", "value": 10.7, "unit": "%"}, {"measurement": "inhibition", "setting": "[2]", "value": 8.76, "unit": "%"}]}]}
